Test results reported in ChEMBL document CHEMBL4699465, “Isolation of Isotrichophycin C and Trichophycins G-I from a Collection of Trichodesmium thiebautii” (J Nat Prod, 2020).

Tested on: N2a
Experiment: Cytotoxicity against mouse Neuro-2a cells assessed as reduction in cell viability incubated for 72 hrs by MTT assay
Format: functional, cell-based
In short: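 Murine neuroblastoma neuro-2A cells were tested over a range of concentrations, with four technical replicates per concentration. Each assay was run in triplicate. Doxorubicin served as the positive control. EC50 was taken from concentration–viability curves.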

Row | SMILES | EC50
1 | COc1cccc2c1C(=O)c1c(O)c3c(c(O)c1C2=O)C[C@@](O)(C(=O)CO)C[C@@H]3O[C@H]1C[C@H](N)[C@H](O)[C@H](C)O1 [DOXORUBICIN] | 127 µM
2 | C#CCCCCC/C(=C/Cl)CC[C@H](O)/C=C(\C)[C@H](O)CC=C | > 50 µM
3 | C[C@H](CC[C@@H](O)C/C(=C/Cl)CCCC#CBr)C[C@@H](C)[C@@H](O)C/C=C/Cl | > 100 µM
4 | C=CC[C@@H](OC(C)=O)[C@H](C)CCCC[C@@H](OC(C)=O)[C@H](C)C[C@H](C)CC[C@H](C/C(=C\Cl)Cc1ccccc1)OC(C)=O | > 100 µM
5 | C=CC[C@H](O)[C@H](C)C[C@H](C)CC[C@@H](O)C/C(=C\Cl)Cc1ccccc1 | 8.4 µM
6 | C=CC[C@@H](O)/C(C)=C/[C@@H](O)CC/C(=C\Cl)Cc1ccccc1 | > 50 µM
7 | C[C@H](CC[C@@H](O)C/C(=C/Cl)Cc1ccccc1)C[C@@H](C)[C@@H](O)C/C=C/Cl | 24 µM
8 | CC(=O)O[C@H](CC[C@@H](C)C[C@@H](C)[C@H](C/C=C/Cl)OC(C)=O)C/C(=C\Cl)Cc1ccccc1 | > 100 µM
9 | COC1=CC(=O)O[C@@H]([C@H](C)C[C@H](C)CC[C@@H](O)C/C(=C/Cl)Cc2ccccc2)C1 | 15 µM
10 | C#CCCC/C(=C/Cl)C[C@H](O)CC[C@@H](C)C[C@@H](C)[C@H](O)CCCC[C@@H](C)[C@H](O)CC=C | 12 µM
11 | CCC(=O)N(C)CCC/C(=C\Cl)C/C=C(\C)C[C@@H](C)C[C@@H](C)[C@H]1CC(OC)=CC(=O)O1 | 14 µM
12 | C[C@H](CC[C@@H](O)C/C(=C\Cl)Cc1ccccc1)C[C@@H](C)[C@@H](O)C/C=C/Cl | 13 µM
13 | C#CCCC/C(=C\Cl)C[C@H](O)CC[C@@H](C)C[C@@H](C)[C@@H](O)C/C=C/Cl | 40 µM
14 | COC1=CC(=O)O[C@@H]([C@H](C)C[C@H](C)CC(C)=O)C1 | > 100 µM
15 | C=CC[C@@H](O)[C@H](C)CCCC[C@@H](O)[C@H](C)C[C@H](C)CC[C@@H](O)C/C(=C\Cl)Cc1ccccc1 | 6.5 µM
